# Compound activity (PubChem BioAssay)
# DNMT1 inh: human DNMT1 methyltransferase inhibitors, primary screen, biochemical, molecular beacon, fluorescence, HinP1I cleavage, uHTS; DNA (cytosine-5)-methyltransferase 1 (Homo sapiens), P26358; inhibition (reported as % activation of signal), % at 10 µM; 0.83% of 360,000 active; in the data active = inhibition above about 50%
# SUMO1 PPI mod: modulators of SUMO1 protein-protein interactions, primary screen, biochemical, uHTS; Small ubiquitin-related modifier 1 (Homo sapiens), P63165; SUMO1 binding to a labelled peptide, TR-FRET, 1 h; inhibition, % at 20 µM; 0.33% of 360,000 active; in the data active = inhibition above about 37%
# Target sequence (P63165 whole entry, looked up): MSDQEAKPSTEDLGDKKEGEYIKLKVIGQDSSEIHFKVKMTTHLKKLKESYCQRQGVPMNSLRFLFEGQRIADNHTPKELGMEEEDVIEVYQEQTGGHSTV
# Scp-1 inhibitor: Scp-1 phosphatase inhibitors, primary screen, biochemical, colorimetric, uHTS. Recombinant Scp1, phosphopeptide, malachite green phosphate absorbance. inhibition, % at 20 µM. 0.88% of 340,000 active. AID 493091, 2011;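 active = inhibition above about 50% at 20 µM, limit read from the data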
# Target sequence (Q9GZU7 76-261 limits assumed): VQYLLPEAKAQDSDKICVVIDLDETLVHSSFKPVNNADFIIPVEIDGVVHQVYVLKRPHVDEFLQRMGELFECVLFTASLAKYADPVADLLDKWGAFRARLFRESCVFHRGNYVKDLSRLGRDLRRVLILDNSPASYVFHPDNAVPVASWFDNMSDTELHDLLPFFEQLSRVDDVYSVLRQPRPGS
#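 Material – SCP-1 phosphatase catalytic domain, residues 76-261 · Buffer or medium – Acidic Tris acetate buffer with magnesium and detergent · Also added – Phospho 17-mer peptide substrate · Compound – single 20 µM dose, 1% DMSO · Times – 45 min room-temperature reaction, 5 min colour, 30 min stabiliser · Technique – Phosphate-binding colour reagent, absorbance read at 630 nm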
# STEP inh: STEP phosphatase inhibitors, primary screen, biochemical, fluorescence intensity, uHTS. Tyrosine-protein phosphatase non-receptor type 5 (Homo sapiens), P54829. recombinant STEP, OMFP fluorogenic substrate. inhibition, % at 20 µM. 0.25% of 360,000 active;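 active = inhibition at 20 µM, scaled per plate between control wells, above about 37%, limit read from the data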
#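 System: isolated STEP enzyme; schedule: 20 min enzyme reaction at room temperature, protected from light; medium: Bis-Tris buffer pH 6.0, 2.5 mM DTT, 0.005% Tween 20; signal: fluorescence, 480/540 nm; dosing: single compound dose of 20 µM, 1% DMSO final; also added: OMFP substrate, 25 µM final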
# LMPTP block: LMPTP phosphatase inhibitors, primary screen, biochemical, fluorescence intensity, uHTS; 0.22% of 360,000 active; recombinant LMPTP-A, OMFP fluorogenic substrate; Low molecular weight phosphotyrosine protein phosphatase (Homo sapiens), P24666; inhibition, % at 20 µM;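 active = compounds that cut the enzyme signal by at least half of the control window in the single-dose screen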
# Target sequence (P24666 whole entry, looked up): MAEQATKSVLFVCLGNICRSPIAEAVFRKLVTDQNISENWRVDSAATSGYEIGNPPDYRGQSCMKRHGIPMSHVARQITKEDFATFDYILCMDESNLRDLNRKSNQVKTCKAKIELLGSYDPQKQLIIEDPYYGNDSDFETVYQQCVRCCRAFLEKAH
#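 Test system – LMPTP-A phosphatase enzyme · Quantity – 0.625 nM LMPTP-A final · Reagent – OMFP substrate, 400 µM final · Dosing – one test concentration per compound, 20 µM, with 3% DMSO overall · Timing – 50 min enzyme reaction at room temperature, protected from light · Detection – fluorescence intensity · Controls – substrate-only low control, DMSO enzyme-plus-substrate high control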
# HKDC1 inhibitor: HKDC1 hexokinase inhibitors, primary screen, biochemical, fluorescence, uHTS | 0.16% of 340,000 active | recombinant HKDC1, G6PDH/diaphorase resazurin coupled fluorescence | AID 493160, 2011 | inhibition, % at 20 µM | Q2TB90;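 active = inhibition above about 35% when tested at 20 µM, limit read from the data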
#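 Assay system: in-house recombinant HK5 (HKDC1) enzyme. Input: HKDC1 at 5 µg/mL. Medium: Tris pH 8.0 buffer with MgCl2, Tween-20, BSA, BME. Dosing: single 20 µM dose. Schedule: 90 min reaction incubation at room temperature, dark. Signal: resazurin-to-resorufin fluorescence via G6PDH and diaphorase coupling, 525/613 nm. Controls: DMSO-enzyme wells negative, buffer-substituted wells positive.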
# Numbers stand for hits; n = inactive; x = not tested or not shown. In the library only some 1.8% were active in any assay of this set; here they are far more common.
SMILES,DNMT1 inh,SUMO1 PPI mod,Scp-1 inhibitor,STEP inh,LMPTP block,HKDC1 inhibitor
N#C/C(C(N)=O)=c1/ccc2c(c1)N1C3=C(CCCC3)CC3CCCCC31N=2 (stereo not drawn),x,x,n,x,x,51.5
CC(C)NC(=O)C(=O)Nc1ccc2c(c1)N(S(=O)(=O)c1cccs1)CCC2,n,n,n,n,n,n
O=C(NCc1cccc(F)c1)c1cccc2c1C(=O)c1ccc(N3CCOCC3)cc1S2(=O)=O,n,n,n,n,n,n
CC(=O)N(CCC(c1ccccc1)c1ccco1)Cc1cccs1 (stereo not drawn),n,n,n,n,n,n
Cc1c(C(=O)O)cccc1-c1ccc(/C=C2\SC(=O)NC2=O)o1,n,n,n,n,n,n
CC(CC(=O)c1cccs1)CC(=O)c1cccs1,n,n,n,n,n,n
NC(=O)c1nsc(C(=O)N(CC(=O)NCc2ccco2)c2ccccc2F)c1N,n,50.5,n,n,n,n
O=C1CC(c2ccc(O)c(O)c2)Oc2c1ccc(O)c2O (stereo not drawn),n,n,53,n,60,n
CN(CCCC(=O)O)c1ccc(N=Nc2ccc([N+](=O)[O-])cc2)cc1,n,n,110.5,99.1,77.2,n
O=C(COc1c(Br)cc(Br)c2cccnc12)Nc1ccccc1F,n,47,n,n,n,n
NS(=O)(=O)c1cccc(NC(=O)COC(=O)CC2Sc3ccccc3NC2=O)c1 (stereo not drawn),n,n,n,n,n,n
CCOC(=O)c1ccc(NC(=O)CSc2nc(NC(=O)c3ccccc3)c3c(C)c(C)oc3n2)cc1,n,n,n,n,n,n
Cc1ccc(-c2cc(C#N)c(=O)n(Cc3c(Cl)cccc3Cl)c2)cc1,n,41.5,n,n,n,n
CCC(=O)N1CCC1(C)C(=O)Nc1cccc2cccnc12 (stereo not drawn),n,n,x,n,n,x
CCN1C(=O)/C(=C/C=C2/Sc3ccc4ccccc4c3N2CCO)SC1=S,n,40.9,n,n,n,n
Oc1c(Cl)cc(CN2CCOCC2)c2cccnc12,n,n,n,n,n,n
CCOc1ccc(C(=O)NC(=S)N(Cc2ccccc2)Cc2ccccc2)cc1,n,n,n,n,n,n
CCCCCC(=O)Nc1nc(C)c(-c2csc(Nc3cc(Cl)ccc3C)n2)s1,n,81,n,n,n,n
COc1ccc(Sc2ccc(/C=C3\C(=O)NN(c4ccccc4)C3=O)o2)cc1,56,n,n,n,n,n
CCn1c2ccccc2nc2cc3c(cc21)c(Cl)c(=O)c1ccccc13,61,n,x,n,n,x
Cn1c(/N=C/c2c(O)ccc3ccccc23)nc2ccccc21,n,82,n,n,n,54
Cc1cc(C(=O)Nc2ccc(S(=O)(=O)N3CCOCC3)cc2)c(C)o1,n,n,n,n,n,n
COc1ccc(/C=N/Nc2ccc(C(=O)O)cc2)c(OC)c1OC,n,n,n,n,n,n
O=C1c2ccccc2-c2onc3c(N4CCN(CCO)CC4)cc(N4CCN(C(=O)c5ccco5)CC4)c1c23,n,55.8,n,n,n,n
CCC(CC)C(=O)Nc1cccc(C(=O)Nc2ccc(S(=O)(=O)Nc3ccc(C)cc3)cc2)c1,n,n,n,n,n,n
CCCCOC(=O)C1=C(N)N2C(=O)C(C)SC2=C(C(=O)OCC)C1c1ccc(O)c(OC)c1 (stereo not drawn),n,n,n,n,n,n
CCOC(=O)c1ccc(NC(=O)c2c(N)n(Cc3ccccc3)c(=O)[nH]c2=O)cc1,n,46.4,n,n,n,n
CCC1CCc2c(sc(N)c2C(N)=O)C1 (stereo not drawn),n,47,n,n,n,n
O=C(O)c1ccc(NC2=C/C(=N/S(=O)(=O)c3cccs3)c3ccccc3C2=O)cc1,97.2,65.3,x,n,n,x
